Source: ChEMBL document CHEMBL2146437, “Burkholdines from Burkholderia ambifaria: antifungal agents and possible virulence factors” (J Nat Prod, 2012)
In brackets after ≈: the same amount, converted by molar mass.

What was measured:
[1] = Toxicity in sheep erythrocytes assessed as concentration required to achieve 10% hemolysis after 1 hr by serial dilution method; type: cell-based, Ovis aries; conditions: erythrocyte
In short: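 Sheep erythrocytes as a 0.25% suspension in phosphate-buffered saline received compound in 2-fold serial dilutions and were held 1 h at 37 °C. Cells were then pelleted at 1000g for 5 min, and supernatant absorbance was read at 540 nm. The value is the concentration giving 10% hemolysis, reported as mean ± standard deviation of two independent measurements.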

Candida albicans = assay: Antifungal activity against Candida albicans; type: functional
Aspergillus niger [2] = assay: Antifungal activity against Aspergillus niger; type: functional
Saccharomyces cerevisiae = assay: Antifungal activity against Saccharomyces cerevisiae; type: functional
[3] = Ratio of HC10 for sheep erythrocytes to MIC for Candida albicans; type: functional
Aspergillus niger [4] = assay: Ratio of amphotericin-B MIC to compound MIC for Aspergillus niger; type: functional

| Compound | HC10 [1] | MIC (Candida albicans) | MIC (Aspergillus niger [2]) | MIC (Saccharomyces cerevisiae) | Ratio [3] | Ratio (Aspergillus niger [4]) |
| --- | --- | --- | --- | --- | --- | --- |
| CCCCCCCCCCC[C@H](O[C@H]1OC[C@@H](O)[C@H](O)[C@H]1O)[C@H](O)[C@H](O)C[C@@H]1CC(=O)N[C@H](CO)C(=O)N[C@H]([C@H](O)c2ccc(O)cc2)C(=O)N[C@H](CCN)C(=O)NCC(=O)N[C@@H](CC(N)=O)C(=O)N[C@@H](CO)C(=O)N[C@@H]([C@H](O)C(N)=O)C(=O)N1 [BURKHOLDINE 1215] | 5 µg/mL | 0.15 µg/mL (≈ 0.123 µM) | 0.15 µg/mL (≈ 0.123 µM) | 0.15 µg/mL (≈ 0.123 µM) | 33 |  |
| CCCCCCCCCCC[C@H](O[C@@H]1OC[C@@H](O)[C@H](O)[C@H]1O)[C@H](O)[C@H](O)C[C@@H]1CC(=O)N[C@H](CO)C(=O)N[C@H]([C@H](O)c2ccc(O)cc2)C(=O)N[C@H](CCN)C(=O)NCC(=O)N[C@@H](CC(N)=O)C(=O)N[C@@H](CO)C(=O)N[C@@H](CC(N)=O)C(=O)N1 [BURKHOLDINES 1119] | 15 µg/mL | 0.4 µg/mL (≈ 0.333 µM) | 0.1 µg/mL (≈ 0.0833 µM) | 0.1 µg/mL (≈ 0.0833 µM) | 38 | 25 |
| C[C@@H]1[C@H](O)[C@@H](C)/C=C/C=C/C=C/C=C/C=C/C=C/C=C/[C@H](O[C@@H]2O[C@H](C)[C@@H](O)[C@H](N)[C@@H]2O)C[C@@H]2O[C@](O)(C[C@@H](O)C[C@@H](O)[C@H](O)CC[C@@H](O)C[C@@H](O)CC(=O)O[C@H]1C)C[C@H](O)[C@H]2C(=O)O [AMPHOTERICIN B] |  | 2.5 µg/mL (≈ 2.71 µM) | 2.5 µg/mL (≈ 2.71 µM) | 2.5 µg/mL (≈ 2.71 µM) |  |  |
| CCCCCCCCCCC[C@H](O)[C@H](O)[C@H](O)C[C@@H]1CC(=O)N[C@H](CO)C(=O)N[C@H]([C@H](O)c2ccc(O)cc2)C(=O)N[C@H](CC(N)=O)C(=O)NCC(=O)N[C@@H](CC(N)=O)C(=O)N[C@@H](CO)C(=O)N[C@@H]([C@H](O)C(N)=O)C(=O)N1 (relative stereo) | 4.5 µg/mL | 12.5 µg/mL (≈ 11.4 µM) | 1.6 µg/mL (≈ 1.46 µM) | 1.6 µg/mL (≈ 1.46 µM) | 0.4 |  |
| CCCCCCCCCCC[C@H](O[C@@H]1OC[C@@H](O)[C@H](O)[C@H]1O)[C@H](O)[C@H](O)C[C@@H]1CC(=O)N[C@H](CO)C(=O)N[C@H]([C@H](O)c2ccc(O)cc2)C(=O)N[C@H](CC(N)=O)C(=O)NCC(=O)N[C@@H](CC(N)=O)C(=O)N[C@@H](CO)C(=O)N[C@@H](CC(N)=O)C(=O)N1 [BURKHOLDINES 1213] | 37 µg/mL | 31 µg/mL (≈ 25.5 µM) | 2 µg/mL (≈ 1.65 µM) | 2 µg/mL (≈ 1.65 µM) | 1 |  |
| CCCCCCCCCCC[C@H](O[C@@H]1OC[C@@H](O)[C@H](O)[C@H]1O)[C@H](O)[C@H](O)C[C@@H]1CC(=O)N[C@H](CO)C(=O)N[C@H]([C@H](O)c2ccc(O)cc2)C(=O)N[C@H](CC(N)=O)C(=O)NCC(=O)N[C@@H](CC(N)=O)C(=O)N[C@@H](CO)C(=O)N[C@@H]([C@H](O)C(N)=O)C(=O)N1 | 10 µg/mL | 12.5 µg/mL (≈ 10.2 µM) | 12.5 µg/mL (≈ 10.2 µM) | 0.4 µg/mL (≈ 0.325 µM) | 1 |  |
